Laboratory results: ChEMBL document CHEMBL4316650, “Leucinostatin Y: A Peptaibiotic Produced by the Entomoparasitic Fungus Purpureocillium lilacinum 40-H-28” (J Nat Prod, 2019)
The source made the active and inactive calls. The rule behind the calls is not given here. *1 amine or outer side, *2 acyl side, *3 side chain or, on linkers, in order; H or OH if unused. Where a SMILES comes first, the peptide text is derived from it. [ ]: non-standard residue; d: D form. The star is where a group is joined. ξ: configuration not given here. X1 = CCC(=O)C[C@H](O)C[C@@H](C)C[C@H](N[*:1])C(=O)[*:2]; X3 = CCC(=O)CC(O)CC(C)C[C@H](N[*:1])C(=O)[*:2]; Hexenoyl(2E,4S-Me) = CC[C@H](C)/C=C/C(=O)*; Leu(3R-OH) = CC(C)[C@@H](O)[C@H](N)C(=O)O; NH((S)CH(Me)CH2NMe2) = C[C@@H](CN(C)C)N*; Pro(4S-Me) = C[C@@H]1CN[C@H](C(=O)O)C1; X2 = CCC(C)/C=C/C(=O)*; Aib = CC(C)(N)C(=O)O; βAla = NCCC(=O)O; ξA = CC(N)C(=O)O

What was measured:
Homo sapiens [1] = species on record: Homo sapiens; test: Inhibition of mitochondrial ATPase in human PANC1 cells assessed as increase in extracellular acidification rate in presence of glucose by seahorse XFe96 analyser based assay; format: cell-based
Summary of the method: (§1)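 Mito stress test on PANC-1 cells: 2 × 10⁴ cells were plated in DMEM overnight. Cells were moved to XF base medium with 1 mM pyruvate and 2 mM GlutaMax, containing 1 g/L glucose (or lacking it for glucose-free runs), then held 30 min at 37 °C without CO2. Injections in order: compound, 1 μM oligomycin, 1 μM FCCP, 0.5 μM rotenone plus 0.5 μM antimycin. OCR and ECAR were taken as mean rates per cycle of 2 min mixing and 3 min acquisition, over 20 or 21 cycles.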

BXPC-3 [2] = test: Cytotoxicity against human BxPC3 cells assessed as reduction in cell viability measured after 24 hrs in presence of glucose by MTT assay; format: cell-based; settings: bxpc-3, 24 h
Summary of the method: (§2)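 Cells grown at 37 °C, 5% CO2 in DMEM with 10% FBS. 2.5 × 10⁴ cells/well were seeded in DMEM for 24 h, then PBS-washed and switched to fresh DMEM (+glucose) or glucose-deprived medium. Compound exposure was 24 h. MTT at 0.5 mg/mL was added for 4 h at 37 °C, then 20% SDS for 12 h at 37 °C. Absorbance read at 570 nm.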

BXPC-3 [3] = test: Cytotoxicity against human BxPC3 cells assessed as reduction in cell viability measured after 24 hrs under glucose-deprived condition by MTT assay; format: functional, cell-based; summary of the method: as §2
Homo sapiens [4] = species on record: Homo sapiens; test: Inhibition of mitochondrial ATPase in human PANC1 cells assessed as decrease in oxygen consumption rate in presence of glucose by seahorse XFe96 analyser based assay; format: cell-based; summary of the method: as §1
PSN1 [5] = test: Cytotoxicity against human PSN1 cells assessed as reduction in cell viability measured after 24 hrs in presence of glucose by MTT assay; format: cell-based; settings: psn1, 24 h; summary of the method: as §2
Homo sapiens [6] = species on record: Homo sapiens; test: Cytotoxicity against human PK8 cells assessed as reduction in cell viability measured after 24 hrs under glucose-deprived condition by MTT assay; format: functional, cell-based; summary of the method: as §2
PANC-1 [7] = test: Cytotoxicity against human PANC1 cells assessed as reduction in cell viability measured after 24 hrs under glucose-deprived condition by MTT assay; format: functional, cell-based; summary of the method: as §2
[8] = Cytotoxicity against human PK8 cells assessed as reduction in cell viability measured after 24 hrs in presence of glucose by MTT assay; format: cell-based; summary of the method: as §2
PANC-1 [9] = test: Cytotoxicity against human PANC1 cells assessed as reduction in cell viability measured after 24 hrs in presence of glucose by MTT assay; format: cell-based; settings: panc-1, 24 h; summary of the method: as §2
PSN1 [10] = test: Cytotoxicity against human PSN1 cells assessed as reduction in cell viability measured after 24 hrs under glucose-deprived condition by MTT assay; format: functional, cell-based; summary of the method: as §2
Homo sapiens [11] = species on record: Homo sapiens; test: Inhibition of mitochondrial ATPase in human PANC1 cells assessed as increase in extracellular acidification rate at 0.6 ug/ml in presence of glucose by seahorse XFe96 analyser based assay; format: cell-based; summary of the method: as §1
Homo sapiens [12] = species on record: Homo sapiens; test: Inhibition of mitochondrial ATPase in human PANC1 cells assessed as decrease in oxygen consumption rate at 0.6 ug/ml in absence of glucose by seahorse XFe96 analyser based assay; format: cell-based; summary of the method: as §1
Homo sapiens [13] = species on record: Homo sapiens; test: Inhibition of mitochondrial ATPase in human PANC1 cells assessed as decrease in oxygen consumption rate at 0.6 ug/ml in presence of glucose by seahorse XFe96 analyser based assay; format: cell-based; summary of the method: as §1
Homo sapiens [14] = species on record: Homo sapiens; test: Inhibition of mitochondrial ATPase in human PANC1 cells assessed as increase in extracellular acidification rate at 0.6 ug/ml in absence of glucose by seahorse XFe96 analyser based assay; format: cell-based; summary of the method: as §1

Row | SMILES | inhibition (Homo sapiens [1]) | Activity (BXPC-3 [2]) | Activity (BXPC-3 [3]) | inhibition (Homo sapiens [4]) | Activity (PSN1 [5]) | Activity (Homo sapiens [6]) | Activity (PANC-1 [7]) | Activity [8] | Activity (PANC-1 [9]) | Activity (PSN1 [10]) | inhibition (Homo sapiens [11]) | inhibition (Homo sapiens [12]) | inhibition (Homo sapiens [13]) | inhibition (Homo sapiens [14])
1 | CCC(=O)CC(O)CC(C)C[C@H](NC(=O)[C@@H]1C[C@H](C)CN1C(=O)/C=C/C(C)CC)C(=O)N[C@H](C(=O)NC(C)(C)C(=O)N[C@@H](CC(C)C)C(=O)N[C@@H](CC(C)C)C(=O)NC(C)(C)C(=O)NC(C)(C)C(=O)NCCC(=O)NC(C)C(=O)O)[C@H](O)C(C)C (stereo partly drawn) (X2-[Pro(4S-Me)][X3][Leu(3R-OH)][Aib]LL[Aib][Aib][βAla][ξA]-OH) | inactive | Non-Toxic | inactive | inactive | Non-Toxic | inactive | inactive | Non-Toxic | Non-Toxic | inactive |  |  |  | 
2 | CCC(=O)C[C@H](O)C[C@@H](C)C[C@H](NC(=O)[C@@H]1C[C@H](C)CN1C(=O)/C=C/[C@@H](C)CC)C(=O)N[C@H](C(=O)NC(C)(C)C(=O)N[C@@H](CC(C)C)C(=O)N[C@@H](CC(C)C)C(=O)NC(C)(C)C(=O)NC(C)(C)C(=O)NCCC(=O)N[C@@H](C)CN(C)C)[C@H](O)C(C)C ({Hexenoyl(2E,4S-Me)}-[Pro(4S-Me)][X1][Leu(3R-OH)][Aib]LL[Aib][Aib][βAla]-{NH((S)CH(Me)CH2NMe2)}) | Active | Non-Toxic | Active | Active | Non-Toxic | Active | Active | Non-Toxic |  | Active | Active | Active | Active | inactive
